High-throughput results as filed in PubChem BioAssay.
Sampled rows, rich in hits. Any-hit rate of the full collection: about 3.2%.
FAK inh – blocks human focal adhesion kinase activity. Q05397. biochemical FAK kinase activity assay. inhibition, %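 (tested at 7 µM)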. 0.84% of 97,000 active; in the data active means inhibition above about 19%;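 further: 0% = DMSO and 100% = reference compound high control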
EphB4 ephrin blk – blocks human EphB4 binding to ephrin-B2; P54760; EphB4 LBD / TNYL-RAW-Alexa532 peptide, fluorescence polarization; inhibition, % at 7 µM; 0.15% of 97,000 active; AID 720;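 active means inhibition above the screen-wide mean inhibition plus 3 SD, cut at about 15% in these data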;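 further: 0% = DMSO wells and 100% = excess unlabeled TNYL-RAW peptide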
hDAT+cocaine – changed human dopamine transporter uptake under cocaine IC80 | Q01959 | LLC-PK1 hDAT cells, [14C]-dopamine uptake with cocaine IC80; actives deviate in either direction | B-score at 10 µM | 1.3% of 110,000 active | AID 449768;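 active means Z score or B-score, a plate-position-corrected score, falls beyond the plate's 99.7% confidence bounds, in either direction; inactive means both scores lie inside the 99.7% bounds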;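 further: scored against the spread of the other compound wells on the same plate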
Target sequence (Q01959 whole entry, looked up): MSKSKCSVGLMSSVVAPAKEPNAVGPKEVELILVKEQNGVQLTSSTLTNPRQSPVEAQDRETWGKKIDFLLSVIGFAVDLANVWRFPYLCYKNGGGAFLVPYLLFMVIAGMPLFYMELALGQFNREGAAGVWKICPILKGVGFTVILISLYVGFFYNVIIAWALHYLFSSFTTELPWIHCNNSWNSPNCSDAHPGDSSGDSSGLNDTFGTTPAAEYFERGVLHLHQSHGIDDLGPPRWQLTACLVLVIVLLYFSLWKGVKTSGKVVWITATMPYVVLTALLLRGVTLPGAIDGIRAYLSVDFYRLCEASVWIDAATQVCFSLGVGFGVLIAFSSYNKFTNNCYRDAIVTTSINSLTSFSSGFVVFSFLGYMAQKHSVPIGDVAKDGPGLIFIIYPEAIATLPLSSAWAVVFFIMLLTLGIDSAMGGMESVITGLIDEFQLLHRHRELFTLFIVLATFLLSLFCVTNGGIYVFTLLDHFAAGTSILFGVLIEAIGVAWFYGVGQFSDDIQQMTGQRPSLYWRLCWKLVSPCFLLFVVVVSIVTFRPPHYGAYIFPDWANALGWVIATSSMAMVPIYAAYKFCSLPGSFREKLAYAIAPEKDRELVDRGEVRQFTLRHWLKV
PLK1 kinase inh – blocks human PLK1 kinase activity; recombinant PLK1 kinase, TR-FRET peptide phosphorylation; inhibition, % at 10 µM; 0.53% of 97,000 active;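 active means inhibition of 50% or more in the single-concentration screen; inactive means inhibition below 50%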;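 further: 0% = DMSO max control and 100% = H-89 dihydrochloride min control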
PLK1 PBD inh – blocks phosphopeptide binding to human Plk1 polo box domain; P53350; Plk1 PBD phosphopeptide binding, fluorescence polarization; inhibition, %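 (tested at about 20 µM)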; 0.13% of 97,000 active; in the data active means inhibition above about 34%, passing the limit was not always enough
Rev-RRE block – disrupts HIV-1 Rev binding to RRE RNA. inhibition, % at 8 µM. AID 704. 0.79% of 97,000 active. P05866. Rev peptide-RRE RNA binding, FRET;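 active means inhibition above the screen-wide mean plus 3 SD, cut at about 35% in these data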;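 further: 0% = median DMSO wells and 100% = median Neomycin B control wells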
Target sequence (P05866 whole entry, looked up): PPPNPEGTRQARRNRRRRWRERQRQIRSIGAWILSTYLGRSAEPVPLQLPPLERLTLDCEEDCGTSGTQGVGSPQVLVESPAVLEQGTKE
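System: Cy5-labelled duplex RRE RNA binding fluorescein-labelled HIV Rev peptide; Signal: fluorescein-to-Cy5 FRET, 480 nm excitation; Also added: labelled Rev peptide; Compound: one concentration, 8 µM nominal; Buffer or medium: HEPES pH 7.5 salt buffer with EDTA; Read-out: % inhibition of FRET ratio versus controls; Schedule: 5 min preincubation and 15 min binding, 25 °C.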
* hit, by the source's call; x = not tested or not shown; [ ] = dose if it differs, or a comment.

SMILES	FAK inh	EphB4 ephrin blk	hDAT+cocaine	PLK1 kinase inh	PLK1 PBD inh	Rev-RRE block
Cn1c(SCC(=O)N2CCCc3ccccc32)nnc1-c1c[nH]c2ccccc12	7.4	13.5	3.56*	-7.4	-4.9	8.8
CCN(CC)C(=O)CSc1nc2ccccc2c(=O)n1-c1ccccc1OC	2.1	-3.0	1.91*	-10.9	-7.7	4.8
CCCOc1cc(N(CC)CC)ccc1/C=C(/C#N)c1nc2ccc(C)cc2[nH]1	2.6	-7.3	-0.417	-73.8	-205.6	132.6*[fluorescence artefact?]
CC1(CC(=O)N/N=C/c2ccc(OCc3ccc(Cl)cc3Cl)cc2)OCCCO1	1.1	-5.6	3.4*	-10.2	-42.8	-0.3
CCNc1nc(N2CCCCC2)nc(-n2nnc(C(=O)OCC)c2C)n1	-1.8	1.3	2.78*	-6.4	3.3	8.9
CCOC(=O)Cc1csc(NC(=O)c2sc3nc4ccc(CC)cc4cc3c2N)n1	16.2	3.9	-1.18	-19.2	0.6	85.2*[fluorescence artefact?]
COc1cccc(C(C#N)N2CCOCC2)c1 (stereo unspecified)	-1.9	22.4*	-0.277	-14.4	-47.4	13.6
COc1ccccc1N1CCN(C(c2ccc(C)cc2)c2nnnn2C(C)C)CC1 (stereo unspecified)	-5.6	-3.4	3.07*	-4.2	-11.6	3.7
COCCNC(=O)C1c2ccccc2C(=O)N(CCOC)C1c1ccc(F)cc1 (stereo unspecified)	-0.3	2.2	-7.61*	-2.3	11.6	-1.8
C[C@@H]1C=C(C(=O)N2CCOCC2)O[C@H](OCc2ccc(CO)cc2)C1	x	x	-0.448	x	x	x
CN1C(=O)Cc2cc(S(=O)(=O)N3CCOCC3)ccc21	-12.4	-7.0	-8.72*	-7.6	-23.2	-3.1
CC(=O)Nc1ccc(S(=O)(=O)c2ccc(N)cc2)cc1	0.6	2.7	1.99*	2.2	-6.0	8.5
COc1ccc(CN2C(=O)c3ccccc3C(/C=N\OCc3ccc(C)cc3)C2=O)cc1 (stereo unspecified)	-3.5	-3.4	0.0253	-13.0	9.0	24.8
CCOc1ccc(-c2cc3nc(C4CCN(C(=O)OC(C)(C)C)CC4)c(C(=O)O)cn3n2)cc1	-5.9	2.2	3.42*	-7.0	-4.7	-0.9
COc1ccc(S(=O)(=O)N2CCCC2C(=O)Nc2ccc(C(C)=O)cc2)cc1 (stereo unspecified)	x	x	0.798	x	x	x
C=CCOC(=O)C1=C[C@@H](c2ccc3c(c2)OCO3)C[C@@H](OCc2ccc(CO)cc2)O1	x	x	-0.514	x	x	x
CCCCSc1nnc(-c2c[nH]c3ccccc23)n1C	-1.3	2.0	0.0501	68.8*	-18.1	7.0
CCCCCC(=O)NC(NC(=S)Nc1ccc(S(N)(=O)=O)cc1)C(Cl)(Cl)Cl (stereo unspecified)	-6.0	6.4	-3.65*	-4.0	-6.6	-2.6
O=C(c1ccc(Br)s1)N1CCN(Cc2ccc3c(c2)OCO3)CC1	1.1	6.4	2.09*	-4.7	-17.8	7.1
COc1cc2c(C(=O)N3CCN(c4ccccc4C)CC3)c(C)oc2cc1Br	7.5	3.9	1.3	-10.9	-13.6	3.5
CC(C(=O)Nc1ccc(S(=O)(=O)N2CCOCC2)cc1)N(c1ccccc1)S(C)(=O)=O (stereo unspecified)	x	x	1.34	x	x	x
CCCCCCNC(=O)c1cc(-c2ccco2)nc2ccccc12	19.6*	5.1	1.33	-9.8	-1.3	3.4
Cc1ccccc1Nc1nc(-c2sc(NC(=O)c3ccc([N+](=O)[O-])cc3)nc2C)cs1	3.4	0.6	0.805	-13.2	3.6	2.7
O=C(Nc1cccc(Cl)c1Cl)c1ccncc1	-1.9	0.2	-0.908	53.8*	-31.0	4.8
CCn1c(SCC(=O)Nc2nc3ccc(C)cc3s2)nc2c(c1=O)SC(C)C2 (stereo unspecified)	3.7	0.2	1.1	-10.5	-9.3	-1.9
SMILES	FAK inh	EphB4 ephrin blk	hDAT+cocaine	PLK1 kinase inh	PLK1 PBD inh	Rev-RRE block
O=C(CCCc1c[nH]c2ccccc12)N1CCN(c2ccc(N3CCOCC3)nn2)CC1	-1.4	-4.7	2.51*	-14.3	3.8	-39.6
O=C1CC2(CCOCC2)Oc2ccc3ccccc3c21	x	x	-1.07	x	x	x
O=C1C2C3CCCC3=C3CCCC3C2C(=O)N1c1ccc(Cl)cc1 (stereo unspecified)	-1.2	-5.1	-0.0315	-6.6	3.1	12.9
CCNc1cc2oc(=O)c(CN3CCOCC3)c(C)c2cc1C	3.2	-0.3	0.00974	-7.9	-0.6	79.2*
O=C(c1cc2ccccc2oc1=O)N(Cc1cccs1)Cc1ccccc1Cl	6.6	-8.5	2.53*	-14.1	-1.7	7.6
CN1C2C=C3C(C#N)=C(N)C(C#N)(C#N)[C@@H](c4cccs4)C3C1CC2 (stereo partly specified)	-1.0	2.4	0.0522	-2.9	-29.1	16.1
Cc1ccc2nc(N3CCN(Cc4ccc(F)cc4)C3=O)c(C)cc2c1	4.9	6.9	2.24*	-13.2	-12.6	9.3
Cc1ccc(N2CCN(C(=O)c3ccccc3NC(=O)/C=C\C(=O)O)CC2)cc1	-0.8	-2.4	-0.336	-13.8	-26.8	0.4
O=C(Nc1c(Cl)cc(Cl)cc1C(=O)NCc1cccnc1)c1ccc(Cl)cc1Cl	-1.7	-10.2	0.594	-7.6	57.4*	0.7
CCOC(=O)c1ccc(NCn2c(=O)oc3ccccc32)cc1	-4.2	-8.7	-0.504	-8.4	5.3	54.8*
Cc1cc2oc(=O)cc(CN3CCOCC3)c2cc1C	-1.3	3.5	-0.589	-5.6	-9.4	2.8
Cc1ccc(/C=C/C(=O)N2CC(C)CC(C)C2)o1 (stereo unspecified)	0.8	2.7	0.77	-9.1	-5.0	1.4
CC(=O)Nc1cccc2c1C(=O)N(c1cccc(C)c1)C2=O	1.7	6.3	-0.276	-8.3	-2.9	1.9
COc1ccc(OC)c(NC(=S)N2CCN(c3ccccn3)CC2)c1	-8.6	6.8	-8.81*	-0.7	-3.7	1.7
COC(=O)CN1C(=O)C(O)(CC(=O)c2ccc(C)o2)c2ccccc21 (stereo unspecified)	-1.7	-4.6	0.0995	-14.7	10.3	6.3
COc1cccc(/C=N/NC(=O)CO/N=C(\C)c2cccs2)c1OC	-0.8	-3.3	3.17*	-11.0	6.5	8.6
COC(=O)Cc1cc(=O)[nH]c(/N=C(\N)Nc2ccccc2C)n1	-0.4	0.3	0.896	-9.3	1.8	5.3
CCCCN(C)C(=O)c1cc2cc3ccc(OC)cc3nc2s1	4.2	4.2	0.986	-5.3	-11.9	8.2
COC(=O)c1cc(NC(=O)c2cccc(C(F)(F)F)c2)c(=O)oc1C/C=N/OCc1cccc(Cl)c1Cl	-2.1	-36.5	0.452	-4.1	2.1	38.9*
CCOC(=O)Cn1nc(C)n(-c2ccc(C(C)(C)C)cc2)c1=O	-1.9	3.9	1.47	-15.0	-25.9	-3.0
CCCCCCOC(=O)C(C#N)c1nc2ccccc2nc1N1CCN(C)CC1 (stereo unspecified)	4.9	16.7*	0.912	0.7	-6.1	24.4
CCOC(=O)C1=C(C)NC(=O)NC1c1ccc(C)o1 (stereo unspecified)	2.2	-6.7	0.784	68.6*	17.5	2.3
Cn1cccc1/C=C1\CC(C(C)(C)C)C/C(=C\c2cccn2C)C1=O (stereo unspecified)	-0.3	2.6	-1.19	-8.9	-86.5	124.8*[fluorescence artefact?]
NS(=O)(=O)c1cccc(NC(=O)Cn2cnc3ccccc3c2=O)c1	-2.8	-1.0	-0.0274	-4.5	-7.2	8.4
CCOc1ccc2nc3c(cc2c1)CN(CCOC)C(=NCCOC)S3	2.6	2.9	-0.581	-7.5	14.5	-1.1
